PAFAH1B3 FP inh = blocks human PAF acetylhydrolase 1B catalytic subunit 3. 0.28% of 340,000 active. inhibition, % at 3.39 µM. recombinant PAFAH1B3, FP-rhodamine probe, fluorescence polarization;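 active means inhibition above the screen-wide average of all tested compounds plus 3 SD, cut at about 25% in these data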
Target sequence (Q15102 whole entry, looked up): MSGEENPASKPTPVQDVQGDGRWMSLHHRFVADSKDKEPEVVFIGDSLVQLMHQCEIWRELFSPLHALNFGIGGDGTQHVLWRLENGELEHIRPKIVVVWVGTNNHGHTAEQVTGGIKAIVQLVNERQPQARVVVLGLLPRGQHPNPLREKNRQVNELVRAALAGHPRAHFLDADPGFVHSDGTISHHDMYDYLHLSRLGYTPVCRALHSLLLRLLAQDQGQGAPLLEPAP
PAFAH1B2 inh = PAFAH1B2 (human) inhibition | P68402 | AID 492953 | recombinant PAFAH1B2, FP-rhodamine activity probe, fluorescence polarization | 1.2% of 340,000 active | inhibition, % at 3.39 µM;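 active means inhibition above the mean of all tested compounds plus 3 SD, cut at about 24% in these data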
PAFAH2 inh = PAFAH2 (human) inhibition | recombinant PAFAH2, FP-rhodamine activity probe, fluorescence polarization | inhibition, % at 3.39 µM | 0.99% of 340,000 active;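 active means inhibition above the mean over all tested compounds plus 3 SD, cut at about 30% in these data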;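 further: inhibitors block probe labeling of enzyme so polarization drops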
HTRA1 inh = HTRA1 (human) protease inhibition; Q92743; recombinant HTRA1, FP-rhodamine activity-based probe, fluorescence polarization; inhibition, % at 5.96 µM; 0.5% of 340,000 active; AID 504803; in the data active means inhibition above about 36%
pPAFAH inh = pPAFAH (human) enzyme inhibition | Q13093 | recombinant pPAFAH, FP-rhodamine probe fluorescence polarization | inhibition, % at 3.39 µM | 1.5% of 330,000 active | AID 463082;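 active means inhibition above the mean inhibition across the screen plus 3 SD, cut at about 25% in these data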;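 further: inhibitors block binding of the rhodamine activity-based probe so polarization drops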
Target sequence (Q13093 whole entry, looked up): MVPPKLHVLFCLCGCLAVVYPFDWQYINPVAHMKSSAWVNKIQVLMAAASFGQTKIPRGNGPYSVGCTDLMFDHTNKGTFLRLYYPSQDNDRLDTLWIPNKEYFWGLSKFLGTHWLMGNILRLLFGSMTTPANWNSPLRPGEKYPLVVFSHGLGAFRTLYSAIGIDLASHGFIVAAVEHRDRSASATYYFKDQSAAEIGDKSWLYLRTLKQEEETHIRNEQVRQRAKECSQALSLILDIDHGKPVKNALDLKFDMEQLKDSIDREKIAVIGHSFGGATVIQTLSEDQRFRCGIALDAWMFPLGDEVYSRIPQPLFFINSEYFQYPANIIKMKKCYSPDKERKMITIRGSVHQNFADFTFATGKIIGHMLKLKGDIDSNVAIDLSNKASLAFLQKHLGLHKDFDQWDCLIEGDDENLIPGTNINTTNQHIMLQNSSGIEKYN
ABHD4 inh = ABHD4 (mouse) inhibition, primary FP screen; purified mABHD4, FP-Rh probe fluorescence polarization; 0.54% of 370,000 active; AID 720543; Q8VD66; inhibition, % at 8.92 µM;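 active means inhibition exceeding the mean over every tested compound plus 3 SD, cut at about 30% in these data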
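Assay system: mouse ABHD4 enzyme, wild type / Also added: fluorescent activity-based probe FP-Rh / Doses: single nominal dose of 8.92 µM, 0.89% DMSO final / Timing: 45 min compound pre-incubation plus 60 min probe step, 25 °C / Signal: FP readout, ex 525 nm / em 598 nm / Control set: S159A mutant/DMSO as 100%, compound-well median as 0%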
pPAFAH FP conf = pPAFAH (human) inhibition, confirmed | AID 463230 | recombinant pPAFAH, FP-Rh probe fluorescence polarization | inhibition, % at 3.39 µM | shares compounds with pPAFAH inh | 72% of 2,300 active;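 active means mean inhibition of the triplicate above the hit cutoff set for the earlier primary screen, cut at about 25% in these data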
Numbers stand for hits. The list is not random: actives were taken first. Their share in the collection is about 2.8%.

Screening CC(=O)CC[C@H]1CC[C@]2(CCCN(C(=O)C(C)(C)C)C2)O1 returned ABHD4 inh inactive.
`COc1ccc(C2Nc3cccc4cccc(c34)N2)cc1` gave PAFAH1B3 FP inh inactive, PAFAH1B2 inh inactive, PAFAH2 inh inactive, HTRA1 inh inactive, pPAFAH inh inactive and ABHD4 inh inactive.
For COCC(=O)N(C[C@H]1[C@H](c2ccccc2)[C@@H](CO)N1C(=O)NC(C)C)C(C)C the results were ABHD4 inh inactive.
For CCOC(=O)C1=C(C(=O)OCC)C2N(Cc3ccc(C#N)cc3)c3ccccc3[C@@]23C[C@@H](C(=O)OC)N(S(=O)(=O)c2ccc(C)cc2)C3=N1 (some centres not stated) the results were ABHD4 inh inactive.
For Cc1ccc(C)n1/N=C1/NC(=O)CS1 the results were PAFAH1B3 FP inh inactive, PAFAH1B2 inh inactive, PAFAH2 inh 39, HTRA1 inh inactive, pPAFAH inh 39, ABHD4 inh inactive and pPAFAH FP conf inactive.
For COc1cccc(NC(=O)Nc2nc3ncccn3c2-c2ccc(C(F)(F)F)cc2)c1 the results were ABHD4 inh inactive.
CCOc1ccc(C2CC=C(C(=O)O)CN2S(=O)(=O)c2ccc(C)cc2)cc1 (configuration not stated) was read as ABHD4 inh inactive.
`O=C(O)CN1C(=O)/C(=C\c2cc(Br)ccc2OCc2ccccc2Cl)SC1=S` gave PAFAH1B3 FP inh inactive, PAFAH1B2 inh inactive, PAFAH2 inh inactive, HTRA1 inh inactive, pPAFAH inh 45, ABHD4 inh inactive and pPAFAH FP conf 75.
`COc1ccccc1NC(=O)COC(=O)c1ccc([N+](=O)[O-])s1` gave PAFAH1B3 FP inh 26, PAFAH1B2 inh inactive, PAFAH2 inh 38, HTRA1 inh inactive, pPAFAH inh 37, ABHD4 inh inactive and pPAFAH FP conf inactive.
`Cc1cc(=O)[nH]c(SCC(=O)N2CC3(C)CC2CC(C)(C)C3)n1` (configuration not stated) gave PAFAH1B3 FP inh inactive, PAFAH1B2 inh inactive, PAFAH2 inh inactive, HTRA1 inh inactive, pPAFAH inh inactive and ABHD4 inh inactive.
For Cc1ccc(NC(=O)COC(=O)c2cccc(S(=O)(=O)N3CCCCCC3)c2)cc1 the results were HTRA1 inh inactive and ABHD4 inh inactive.
COc1cc(C(=O)NCCCN2CCCC2=O)cc(Br)c1OCc1ccccc1 was read as PAFAH1B3 FP inh inactive, PAFAH1B2 inh inactive, PAFAH2 inh inactive, HTRA1 inh inactive, pPAFAH inh 79, ABHD4 inh inactive and pPAFAH FP conf inactive.
`COc1ccc(S(=O)(=O)Oc2ccc3ccccc3c2)cc1` gave PAFAH1B3 FP inh inactive, PAFAH1B2 inh inactive, PAFAH2 inh inactive, HTRA1 inh inactive, pPAFAH inh inactive and ABHD4 inh inactive.
`Cc1cccc(N2C(=O)CCC2=O)c1` gave PAFAH1B3 FP inh inactive, PAFAH1B2 inh inactive, PAFAH2 inh inactive, HTRA1 inh inactive, pPAFAH inh inactive and ABHD4 inh inactive.
O=C(Oc1nsnc1N1CCOCC1)N1CCCCC1 was read as PAFAH1B3 FP inh inactive, PAFAH1B2 inh inactive, PAFAH2 inh inactive, HTRA1 inh inactive, pPAFAH inh 57, ABHD4 inh inactive and pPAFAH FP conf 50.
O=C(N/N=C/c1ccccc1)c1ccc(-c2ccccc2)cc1 was read as PAFAH1B3 FP inh inactive, PAFAH1B2 inh inactive, PAFAH2 inh inactive, HTRA1 inh inactive, pPAFAH inh 69, ABHD4 inh inactive and pPAFAH FP conf inactive.
Cc1ccc(-n2c(SCC(=O)Nc3ccc(S(=O)(=O)Nc4cc(C)nc(C)n4)cc3)nnc2-c2cccs2)cc1 was read as ABHD4 inh inactive.
`O=C(Oc1nsnc1N1CCOCC1)c1ccccc1` gave PAFAH1B3 FP inh inactive, PAFAH1B2 inh inactive, PAFAH2 inh inactive, HTRA1 inh inactive, pPAFAH inh inactive and ABHD4 inh inactive.
For CCCCC1CC(/C(C)=N/NC(N)=O)OC1=O (configuration not stated) the results were PAFAH1B3 FP inh inactive, PAFAH1B2 inh inactive, PAFAH2 inh inactive, HTRA1 inh inactive, pPAFAH inh 58, ABHD4 inh inactive and pPAFAH FP conf inactive.
CCOC(=O)Cc1cc(=O)n2[nH]c(-c3ccccc3)c(-c3ccccc3)c2n1 was read as PAFAH1B3 FP inh inactive, PAFAH1B2 inh inactive, PAFAH2 inh inactive, HTRA1 inh inactive, pPAFAH inh 43, ABHD4 inh inactive and pPAFAH FP conf inactive.
Cc1nc(S/C(=C/c2ccc(-c3cc(Cl)ccc3C)o2)C(=O)O)n[nH]1 was read as PAFAH1B3 FP inh inactive, PAFAH1B2 inh inactive, PAFAH2 inh inactive, HTRA1 inh inactive, pPAFAH inh 47, ABHD4 inh inactive and pPAFAH FP conf 56.
Cc1nn(-c2ccccc2)c(C)c1/C=N\NC(=O)CSc1nc2ccccc2n1Cc1ccc(Cl)cc1 was read as ABHD4 inh inactive.
`COc1ccccc1N(C(=O)CCl)c1cn(C(C)=O)c2ccccc12` gave PAFAH1B3 FP inh inactive, PAFAH1B2 inh inactive, PAFAH2 inh inactive, HTRA1 inh inactive, pPAFAH inh inactive and ABHD4 inh inactive.
For Cc1ccccc1NS(=O)(=O)c1ccc(-c2ccc(=O)[nH]n2)o1 the results were PAFAH1B3 FP inh inactive, PAFAH1B2 inh inactive, PAFAH2 inh inactive, HTRA1 inh inactive, pPAFAH inh inactive and ABHD4 inh inactive.
CCCCNC(=O)c1sc(=S)n2c1[nH]c(=O)c1ccc(C(=O)NCCc3ccc(OC)c(OC)c3)cc12 was read as PAFAH1B3 FP inh inactive, PAFAH1B2 inh inactive, PAFAH2 inh inactive, HTRA1 inh inactive, pPAFAH inh 40 and pPAFAH FP conf 42.
Cc1ccc(S(=O)(=O)N2CCOCC2)cc1NC(=O)COC(=O)c1ccco1 was read as HTRA1 inh inactive and ABHD4 inh inactive.
`O=C1c2nc3cc(-c4ccco4)[nH]n3c(=O)c2CN1Cc1ccccc1` gave pPAFAH inh 35, ABHD4 inh inactive and pPAFAH FP conf inactive.
Screening COc1ccc(C(=O)O)cc1S(=O)(=O)Nc1ccc(C)cc1 returned PAFAH1B3 FP inh inactive, PAFAH1B2 inh inactive, PAFAH2 inh inactive, HTRA1 inh inactive, pPAFAH inh inactive and ABHD4 inh inactive.
For CC(=O)N1CCN(c2nc(-c3cccs3)nc3ccccc23)CC1 the results were PAFAH1B3 FP inh inactive, PAFAH1B2 inh inactive, PAFAH2 inh inactive, HTRA1 inh inactive, pPAFAH inh inactive and ABHD4 inh inactive.
`COc1cc(/C=C2/SC(=S)N(Cc3ccccc3)C2=O)ccc1OCC(=O)O` gave PAFAH1B3 FP inh inactive, PAFAH1B2 inh inactive, PAFAH2 inh inactive, HTRA1 inh inactive, pPAFAH inh 49, ABHD4 inh inactive and pPAFAH FP conf 28.
Screening N=C1SC(c2ccccc2)C(=O)N1c1ncc(Cc2ccccc2)s1 (configuration not stated) returned PAFAH1B3 FP inh inactive, PAFAH1B2 inh 34, PAFAH2 inh inactive, HTRA1 inh inactive, pPAFAH inh 39, ABHD4 inh inactive and pPAFAH FP conf 44.
